Test results taken from ChEMBL document CHEMBL3297654, “Synthesis, antimicrobial and cytotoxic activities, and structure-activity relationships of gypsogenin derivatives against human cancer cells” (Eur J Med Chem, 2014).
≈ marks a conversion by molar mass, not a printed value. Calls of active or inactive are those of the source. The rule behind the calls is not given here.

Assays:
Bacillus cereus [1] = experiment: Antimicrobial activity against Bacillus cereus ATCC 11778 for 24 hrs by microdillution method; assay type: functional; settings: ATCC 11778, 24 h
In short: (§1)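 Broth microdilution. Compound is dissolved in DMSO (2 mg/mL) and diluted in Mueller Hinton broth as two-fold serial dilutions from 256 to 0.125 µg/mL. Bacteria are pre-grown in nutrient broth at 30 °C, and the final inoculum is about 10^6 cfu/mL. Tests are incubated 37 °C for 24 h. MIC is the lowest concentration giving complete inhibition. Streptomycin is the positive control.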

SAOS-2 [2] = experiment: Induction of necrosis in human Saos2 cells at 20 uM after 48 hrs by Hoechst 33258/propidium iodide staining based […] microscopic analysis; assay type: functional
In short: (§2)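 Cells in 48-well plates treated with 0.5, 10, 20 or 40 µM for 24 and 48 h. Values are read at 48 h, 20 µM for test agents and 0.5 µM for controls. Staining is Hoechst 33258/propidium iodide double staining with fluorescence microscopy. Blue nuclei are viable or early-to-mid apoptotic, and pink nuclei are late apoptotic or necrotic. Apoptosis and necrosis are scored from chromatin condensation as % of cells. Cells are grown at 37 °C in 5% CO2 in RPMI, DMEM or McCoy's 5A with 10–15% heat-inactivated FCS.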

MCF7 [3] = experiment: Antiproliferative activity against human MCF7 cells after 24 and 72 hrs by MTT assay; assay type: functional, cell-based
In short: (§3)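 ATCC human cell lines are kept in RPMI, DMEM or McCoy's 5A with 10–15% heat-inactivated FCS at 37 °C and 5% CO2. They are seeded at 1×10^4–1×10^5 cells/mL in 48-well plates and exposed to 0.5, 10, 20 or 40 µM. Viability is read by MTT (590 nm) at 24 and 72 h. Growth is expressed relative to untreated cells and IC50 is fitted, in triplicate.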

Klebsiella pneumoniae = experiment: Antimicrobial activity against Klebsiella pneumoniae ATCC 13882 assessed as zone of inhibition at 30 uL for 24 hrs at 37 degC by disk diffusion test; assay type: functional, organism-based
In short: (§4)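 Compound (30 µL of a fresh 1000 µg/mL DMSO stock) goes into a 6 mm well cut in Mueller Hinton agar inoculated with 0.1 mL broth culture adjusted to 0.5 McFarland (about 1×10^8 cells/mL). Plates are incubated 24 h at 37 °C, then zone of inhibition diameter is measured in mm.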

HT-29 [4] = experiment: Induction of apoptosis in human HT-29 cells at 20 uM after 48 hrs by Hoechst 33258/propidium iodide staining based phase contrast microscopic analysis; assay type: functional; in short: as §2
Bacillus subtilis [5] = experiment: Antimicrobial activity against Bacillus subtilis ATCC 6633 for 24 hrs by microdillution method; assay type: functional; settings: ATCC 6633, 24 h; in short: as §1
Bacillus cereus [6] = experiment: Antimicrobial activity against Bacillus cereus ATCC 11778 assessed as zone of inhibition at 30 uL for 24 hrs at 30 degC by disk diffusion test; assay type: functional
In short: (§5)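 Agar well diffusion on Mueller Hinton agar seeded with 0.1 mL broth culture (18–24 h), adjusted to 0.5 McFarland (about 1×10^8 bacteria or 1×10^6 yeast cells/mL). A 6 mm well is filled with 30 µL of compound from a fresh 1000 µg/mL DMSO stock. Plates are held at 30 °C for 24 h and inhibition zone diameter is read in mm.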

Bacillus thuringiensis [7] = experiment: Antimicrobial activity against Bacillus thuringiensis for 24 hrs by microdillution method; assay type: functional; in short: as §1
Salmonella typhimurium = experiment: Antimicrobial activity against Salmonella typhimurium ATCC 14028 assessed as zone of inhibition at 30 uL for 24 hrs at 37 degC by disk diffusion test; assay type: functional, organism-based; settings: Salmonella enterica subsp. enterica serovar Typhimurium; in short: as §4
Micrococcus luteus = experiment: Antimicrobial activity against Micrococcus luteus ATCC 9341 assessed as zone of inhibition at 30 uL for 24 hrs at 30 degC by disk diffusion test; assay type: functional, organism-based; in short: as §5
Pseudomonas aeruginosa = experiment: Antimicrobial activity against Pseudomonas aeruginosa ATCC 35032 assessed as zone of inhibition at 30 uL for 24 hrs at 37 degC by disk diffusion test; assay type: functional, organism-based; in short: as §4
Candida albicans = experiment: Antimicrobial activity against Candida albicans ATCC 10231 assessed as zone of inhibition at 30 uL for 24 hrs at 30 degC by disk diffusion test; assay type: functional, organism-based; in short: as §5
HeLa [8] = experiment: Induction of apoptosis in human HeLa cells at 20 uM after 48 hrs by Hoechst 33258/propidium iodide staining based phase contrast microscopic analysis; assay type: functional; in short: as §2
HL-60 [9] = experiment: Antiproliferative activity against human HL60 cells after 24 and 72 hrs by MTT assay; assay type: functional, cell-based; in short: as §3
[10] = Antiproliferative activity against human Saos2 cells after 24 and 72 hrs by MTT assay; assay type: functional, cell-based; settings: SAOS-2; in short: as §3
[11] = test system: Staphylococcus epidermidis; experiment: Antimicrobial activity against Staphylococcus epidermidis ATCC 12228 assessed as zone of inhibition at 30 uL for 24 hrs at 37 degC by disk diffusion test; assay type: functional, organism-based; in short: as §4
Nakaseomyces glabratus = experiment: Antimicrobial activity against Candida glabrata assessed as zone of inhibition at 30 uL for 24 hrs at 30 degC by disk diffusion test; assay type: functional, organism-based; in short: as §5
Bacillus subtilis [12] = experiment: Antimicrobial activity against Bacillus subtilis ATCC 6633 assessed as zone of inhibition at 30 uL for 24 hrs at 30 degC by disk diffusion test; assay type: functional; in short: as §5
Bacillus thuringiensis [13] = experiment: Antimicrobial activity against Bacillus thuringiensis assessed as zone of inhibition at 30 uL for 24 hrs at 30 degC by disk diffusion test; assay type: functional; in short: as §5
Escherichia coli = experiment: Antimicrobial activity against Escherichia coli ATCC 25922 assessed as zone of inhibition at 30 uL for 24 hrs at 37 degC by disk diffusion test; assay type: functional, organism-based; in short: as §4
Staphylococcus aureus = experiment: Antimicrobial activity against Staphylococcus aureus ATCC 25923 assessed as zone of inhibition at 30 uL for 24 hrs at 37 degC by disk diffusion test; assay type: functional, organism-based; in short: as §4
Caco-2 [14] = experiment: Induction of necrosis in human Caco2 cells at 20 uM after 48 hrs by Hoechst 33258/propidium iodide staining based phase contrast microscopic analysis; assay type: functional; in short: as §2
HT-29 [15] = experiment: Antiproliferative activity against human HT-29 cells after 24 and 72 hrs by MTT assay; assay type: functional, cell-based; in short: as §3
MCF7 [16] = experiment: Induction of necrosis in human MCF7 cells at 20 uM after 48 hrs by Hoechst 33258/propidium iodide staining based phase contrast microscopic analysis; assay type: functional; in short: as §2
Proteus vulgaris = experiment: Antimicrobial activity against Proteus vulgaris ATCC 33420 assessed as zone of inhibition at 30 uL for 24 hrs at 37 degC by disk diffusion test; assay type: functional, organism-based; in short: as §4
MCF7 [17] = experiment: Induction of apoptosis in human MCF7 cells at 20 uM after 48 hrs by Hoechst 33258/propidium iodide staining based phase contrast microscopic analysis; assay type: functional; in short: as §2
Cyberlindnera jadinii = experiment: Antimicrobial activity against Candida utilis ATCC 9950 assessed as zone of inhibition at 30 uL for 24 hrs at 30 degC by disk diffusion test; assay type: functional, organism-based; in short: as §5
Enterococcus faecalis = experiment: Antimicrobial activity against Enterococcus faecalis ATCC 29212 assessed as zone of inhibition at 30 uL for 24 hrs at 37 degC by disk diffusion test; assay type: functional, organism-based; in short: as §4
Caco-2 [18] = experiment: Antiproliferative activity against human Caco2 cells after 24 and 72 hrs by MTT assay; assay type: functional, cell-based; in short: as §3
Caco-2 [19] = experiment: Induction of apoptosis in human Caco2 cells at 20 uM after 48 hrs by Hoechst 33258/propidium iodide staining based phase contrast microscopic analysis; assay type: functional; in short: as §2
Saccharomyces cerevisiae = experiment: Antimicrobial activity against Saccharomyces cerevisiae ATCC 9763 assessed as zone of inhibition at 30 uL for 24 hrs at 30 degC by disk diffusion test; assay type: functional, organism-based; in short: as §5
Candida tropicalis = experiment: Antimicrobial activity against Candida tropicalis assessed as zone of inhibition at 30 uL for 24 hrs at 30 degC by disk diffusion test; assay type: functional, organism-based; in short: as §5
HL-60 [20] = experiment: Induction of necrosis in human HL60 cells at 20 uM after 48 hrs by Hoechst 33258/propidium iodide staining based phase contrast microscopic analysis; assay type: functional; in short: as §2
HeLa [21] = experiment: Antiproliferative activity against human HeLa cells after 24 and 72 hrs by MTT assay; assay type: functional, cell-based; in short: as §3
SAOS-2 [22] = experiment: Induction of apoptosis in human Saos2 cells at 20 uM after 48 hrs by Hoechst 33258/propidium iodide staining based phase contrast microscopic analysis; assay type: functional; in short: as §2
HL-60 [23] = experiment: Induction of apoptosis in human HL60 cells at 20 uM after 48 hrs by Hoechst 33258/propidium iodide staining based phase contrast microscopic analysis; assay type: functional; in short: as §2
HeLa [24] = experiment: Induction of necrosis in human HeLa cells at 20 uM after 48 hrs by Hoechst 33258/propidium iodide staining based phase contrast microscopic analysis; assay type: functional; in short: as §2
HT-29 [25] = experiment: Induction of necrosis in human HT-29 cells at 20 uM after 48 hrs by Hoechst 33258/propidium iodide staining based phase contrast microscopic analysis; assay type: functional; in short: as §2

Row | SMILES | MIC (Bacillus cereus [1]) [mg/L] | Activity (SAOS-2 [2]) [%] | IC50 (MCF7 [3]) [µM] | diameter of the inhibition zone (DIZ) (Klebsiella pneumoniae) | Activity (HT-29 [4]) [%] | MIC (Bacillus subtilis [5]) [mg/L] | diameter of the inhibition zone (DIZ) (Bacillus cereus [6]) [mm] | MIC (Bacillus thuringiensis [7]) [mg/L] | diameter of the inhibition zone (DIZ) (Salmonella typhimurium) | diameter of the inhibition zone (DIZ) (Micrococcus luteus) | diameter of the inhibition zone (DIZ) (Pseudomonas aeruginosa) | diameter of the inhibition zone (DIZ) (Candida albicans) | Activity (HeLa [8]) [%] | IC50 (HL-60 [9]) [µM] | IC50 [10] [µM] | diameter of the inhibition zone (DIZ) [11] | diameter of the inhibition zone (DIZ) (Nakaseomyces glabratus) | diameter of the inhibition zone (DIZ) (Bacillus subtilis [12]) [mm] | diameter of the inhibition zone (DIZ) (Bacillus thuringiensis [13]) [mm] | diameter of the inhibition zone (DIZ) (Escherichia coli) | further results
1 | CC(=O)O[C@H]1CC[C@]2(C)[C@H]3CC=C4[C@@H]5CC(C)(C)CC[C@]5(C(=O)O)CC[C@@]4(C)[C@]3(C)CC[C@H]2[C@]1(C)C=O | 128 (≈ 250 µM) | 44 | 20.5 | inactive | 0.8 | 64 (≈ 125 µM) | 9 | 128 (≈ 250 µM) | inactive | inactive | inactive | inactive | 4 | 10.8 | 8.24 | inactive | inactive | 11 | 10 | inactive | diameter of the inhibition zone (DIZ) (Staphylococcus aureus): inactive; Activity (Caco-2 [14]): 55%; IC50 (HT-29 [15]): 11.1 µM; Activity (MCF7 [16]): 29%; diameter of the inhibition zone (DIZ) (Proteus vulgaris): inactive; Activity (MCF7 [17]): 5%; diameter of the inhibition zone (DIZ) (Cyberlindnera jadinii): inactive; diameter of the inhibition zone (DIZ) (Enterococcus faecalis): inactive; IC50 (Caco-2 [18]): 17.4 µM; Activity (Caco-2 [19]): 3%; diameter of the inhibition zone (DIZ) (Saccharomyces cerevisiae): inactive; diameter of the inhibition zone (DIZ) (Candida tropicalis): inactive; Activity (HL-60 [20]): 25%; IC50 (HeLa [21]): 35 µM; Activity (SAOS-2 [22]): 3%; Activity (HL-60 [23]): 8%; Activity (HeLa [24]): 33%; Activity (HT-29 [25]): 20%
2 | CC(=O)O[C@H]1CC[C@]2(C)[C@H]3CC=C4[C@@H]5CC(C)(C)CC[C@]5(C(=O)O)CC[C@@]4(C)[C@]3(C)CC[C@H]2[C@]1(C)/C=N/NC(N)=S | 32 (≈ 54.6 µM) | 61 | 7.5 | inactive | 3 | 32 (≈ 54.6 µM) | 14 | 32 (≈ 54.6 µM) | inactive | inactive | inactive | inactive | 2 | 12.8 | 10.1 | inactive | inactive | 14 | 14 | inactive | diameter of the inhibition zone (DIZ) (Staphylococcus aureus): inactive; Activity (Caco-2 [14]): 29%; IC50 (HT-29 [15]): 13.3 µM; Activity (MCF7 [16]): 63%; diameter of the inhibition zone (DIZ) (Proteus vulgaris): inactive; Activity (MCF7 [17]): 6%; diameter of the inhibition zone (DIZ) (Cyberlindnera jadinii): inactive; diameter of the inhibition zone (DIZ) (Enterococcus faecalis): inactive; IC50 (Caco-2 [18]): 30.4 µM; Activity (Caco-2 [19]): 3%; diameter of the inhibition zone (DIZ) (Saccharomyces cerevisiae): inactive; diameter of the inhibition zone (DIZ) (Candida tropicalis): inactive; Activity (HL-60 [20]): 67%; IC50 (HeLa [21]): 110 µM; Activity (SAOS-2 [22]): 2%; Activity (HL-60 [23]): 2%; Activity (HeLa [24]): 65%; Activity (HT-29 [25]): 26%
